Pemphigus Ab inh: human desmoglein-3 autoantibody binding inhibition | hit rate 0.48% among 310,000 | P32926 | binding (percent of control), % at 10 µM | DSG3-coupled beads, scFv-anti-DSG3-GFP binding, flow cytometry; stronger effect = lower value;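 active = binding more than 3 SD below its plate's average and above zero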;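 also: hits lower antibody fragment binding to DSG3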
pCIP destab: p/CIP protein destabilization | decrease of EGFP signal, % at 10 µM | hit rate 0.01% among 290,000 | F442A p/CIP-EGFP cells, EGFP fluorescence, 16 h | Q05BA5 | AID 1984;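 active = EGFP signal decrease of at least 30% at 10 µM or well 3 SD below plate mean, unless failing retest; inactive = the rest, including hits failing retest or dose response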
GPR7 antag: blocks human GPR7 receptor signaling. AID 1861. P48145. GPR7-expressing cells, fluorescence antagonist assay. inhibition, % at 4.4 µM. hit rate 1.1% among 290,000; in the data active = inhibition above about 16%, passing the limit was not always enough;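 also: cells stimulated with the agonist NPW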
Target sequence (P48145 whole entry, looked up): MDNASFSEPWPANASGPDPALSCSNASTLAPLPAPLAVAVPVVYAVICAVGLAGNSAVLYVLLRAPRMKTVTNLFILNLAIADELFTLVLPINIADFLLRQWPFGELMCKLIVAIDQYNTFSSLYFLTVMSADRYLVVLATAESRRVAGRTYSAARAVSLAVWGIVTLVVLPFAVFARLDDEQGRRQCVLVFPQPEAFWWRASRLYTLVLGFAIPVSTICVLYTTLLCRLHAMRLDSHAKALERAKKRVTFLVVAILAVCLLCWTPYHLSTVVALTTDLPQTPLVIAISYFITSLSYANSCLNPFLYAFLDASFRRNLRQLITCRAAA
CHT block: human CHT choline transport inhibition | Q9GZV3 | CHT-expressing cells, membrane potential dye, choline response; stronger effect = lower value | B-score at 10 µM | hit rate 0.86% among 310,000;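 active = B-score over 3 SD under the library average, and starting fluorescence ratio not unusually high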;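 also: choline stimulus applied at its EC90 after an EC20 pre-addition; B-score computed on integrated fluorescence ratio after choline addition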
CHT allo act: human CHT allosteric activation. Q9GZV3. CHT-expressing cells, membrane potential dye, choline EC20; stronger effect = higher value; LV-AA mutant CHT in HEK293 cells. B-score at 10 µM. hit rate 0.49% among 310,000. AID 488977;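 active = initial fluorescence not abnormally high and integrated response B-score, plate-corrected, over 3 SD above library mean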
T cell modulator: T cell immune modulators affecting CD8 T cell-vesicle binding; 2C CD8+ T cell-vesicle binding, flow cytometry; stronger effect = lower value; hit rate 0.068% among 330,000; AID 2052; response (vesicle binding), % at 7 µM;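 active = response, share of CD8 T cells binding vesicles, and their 90th percentile fluorescence all below set limits, cut at about 80% in these data, passing the limit was not always enough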;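 also: values below 100% mean blocked vesicle binding to the CD8+ T cells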
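Material: murine 2C transgenic CD8+ T lymphocytes / Also added: QL9-peptide-loaded Drosophila micro-vesicles bearing Ld, ICAM-1 and B7-1 / Schedule: binding step 1.5 h, 37 °C, antibody labelling 20 min, ice / Signal: flow cytometry, PE anti-B7-1 (FL2) versus Alexa647 anti-CD8 (FL8), PFA-fixed / Evaluation: percent CD8+ FL2 mean versus row control / Benchmarks: naked versus QL9-loaded vesicles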
GPR7 antag cf: confirmation of human GPR7 antagonists; shares compounds with GPR7 antag; GPR7-expressing cells, calcium fluorescence antagonist mode; inhibition, % at 4.4 µM; hit rate 52% among 2,400; in the data active = inhibition above about 24%;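 also: stimulated with the GPR7 agonist NPW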
MCHR1 antagonist: MCHR1 (human) antagonism in GPR7 counter-screen. shares compounds with GPR7 antag. MCHR1-expressing cells, fluorescence antagonist assay. inhibition, % at 4.4 µM. hit rate 62% among 2,400; in the data active = inhibition above about 22%
Hits are given with their value; - = inactive; . = no result given. Rows were chosen to be rich in hits. Some 2.3% of all compounds tested hit in one or more screens of this group.

SMILES	Pemphigus Ab inh	pCIP destab	GPR7 antag	CHT block	CHT allo act	T cell modulator	GPR7 antag cf	MCHR1 antagonist
CCCc1ccc(C(C)NC(=S)NCc2ccc(F)cc2)cc1 (centres undefined)	-	-	59.0	-	-	-	78.9	92.9
CCCc1cc(-c2n[nH]c(=S)n2CC)cs1	-	-	-	-	-	-	.	.
CN1CCN(C2=Cc3ccccc3Sc3cc(F)c(Cl)cc32)CC1	-	-	27.0	-	-	-	37.9	57.7
COc1ccc(C(CNC(=O)c2ccc3c(c2)C(=O)N(CCC(C)C)C3=O)N2CCOCC2)cc1 (centres undefined)	-	-	29	-	-	-	-	-
CC12CCC3c4ccccc4CCC3(CO1)C2 (centres undefined)	-	.	.	.	.	.	.	.
Cc1ccc2c(c1)C(N1CCCC1=O)CC(c1ccco1)N2 (centres undefined)	-	-	31.0	-	-	-	-	-
CCC(C)c1ccc(C(C)NC(=S)NCc2ccc(F)cc2)cc1 (centres undefined)	-	-	-	-	-	-	.	.
CN(Cc1ccc(C(F)(F)F)cc1)C(=O)C1CCC(=O)N(C2CC2)C1 (centres undefined)	-	-	-	-	-	-	.	.
COc1ccc(C(CNC(=O)c2ccc(S(=O)(=O)N3CCCC3)cc2)N2CCOCC2)cc1 (centres undefined)	-	-	-	-	-	-	.	.
CN(C)CC(CCC(CN(C)C)C(O)(c1ccccc1)c1ccccc1)C(O)(c1ccccc1)c1ccccc1 (centres undefined)	.	-	53.1	.	.	.	61.5	67.6
CCC(=O)Nc1cccc(NC(=O)CSc2nnnn2Cc2ccccc2)c1	-	-	22.6	-	-	-	-	-
COc1ccc(CN2C(=O)C(CC(=O)NCCCCc3ccccc3)CC(C(=O)N(C)C)=C2C)cc1 (centres undefined)	-	.	.	.	.	.	.	.
Cc1c(Cl)cccc1NC(=S)N(Cc1cccs1)C1CCCC1	-	-	23.2	-	-	-	-	26.8
Cc1sc(NC(=O)C2CCCCC2C(=O)O)c(C(N)=O)c1C (centres undefined)	-	-	22	-	-	-	-	-
CCOC(=O)Cn1c(=N)n(CCOc2ccc(OC)cc2)c2ccccc21	-	-	-	-	-	-	.	.
Cc1ccc(/C=C2\SC(=S)N(C3CCS(=O)(=O)C3)C2=O)o1 (centres undefined)	-	-	-	-	-	-	.	.
Cc1nn(Cc2c(F)cccc2Cl)c(C)c1NC(=O)C1CC1	-	-	-	-	-	-	.	.
O=C(CSc1ccccc1)Nc1ccc2c(c1)C(=O)NC2=O	-	-	27	-	-	-	37	36
C=CCn1cc(CN2CCC(C(=O)Nc3cccc(-c4cccc(Cl)c4)c3)CC2)c(C)n1	-	-	41	-	-	-	41	58
O=C(Nc1ccccc1)N1CCN(Cc2ccc(Cl)cc2)CC1	-	-	-	-	-	-	.	.
COc1ccc(C(OCC(O)CNCCc2ccccc2)c2ccc(OC)cc2)cc1 (centres undefined)	-	-	61	-	-	-	35	53
CCOc1ccc(-n2c(-c3ccc(Br)cc3)c[n+]3c2CCCCC3)cc1	-	-	29	-	-	-	39	36
CCN1CCN(CCNC(=O)c2ccc(/C=C3/Sc4ccccc4N(Cc4ccccc4C)C3=O)cc2)CC1	-	-	26	.	.	.	83	91
OC(C#CCCN1CCCCC1)(c1ccccc1)c1ccccc1	-	-	22	-	-	-	-	-
Nc1cnn(C2CCCO2)c(=O)n1 (centres undefined)	-	-	24.3	-	-	-	-	-
SMILES	Pemphigus Ab inh	pCIP destab	GPR7 antag	CHT block	CHT allo act	T cell modulator	GPR7 antag cf	MCHR1 antagonist
Cc1ccc(-c2nn3c(C)nnc3s2)cc1NC(=O)c1ccco1	-	-	-	-	-	-	.	.
CC1CCCC(NC(=S)Nc2ccc(SC(F)F)cc2)C1C (centres undefined)	-	-	45	-	-	-	32	54
O=C(c1cc2sccc2n1Cc1ccc(F)cc1)N1CCN(c2nc3ccccc3s2)CC1	-	-	32	-	-	-	28	38
CCN1CCN(C(c2ccccc2OC)c2nnnn2C2CCCCC2)CC1 (centres undefined)	-	-	30	-	-	-	-	-
COC(=O)c1ccc(CSC2=NC[C@@H]3[C@@H]4C(=O)N(Cc5ccccc5)C(=O)[C@@H]4[C@](C)(C(=O)OC)N23)cc1	-	.	.	.	.	.	.	.
COc1ccccc1CNCC(c1ccccc1)c1ccccc1	-	-	42	-	-	-	46	34
Cc1cc([N+](=O)[O-])ccc1P(=O)(O)c1ccc([N+](=O)[O-])cc1C	-	.	.	.	.	.	.	.
CCOC(=O)N(NC(=O)C(O)(c1ccccc1)c1ccccc1)c1ccccc1	-	-	30.7	-	-	-	-	27.6
COc1ccc(NC(=O)C(C)Oc2ccc(/C(C)=N\O)cc2)cc1 (centres undefined)	-	-	42	-	-	-	43	34
COc1cc(C(=O)NNC(=O)CNC(=O)C2CCCCC2)ccc1OC(C)C	-	.	.	.	.	-	.	.
CC(C)C(c1nnnn1Cc1cccs1)N1CCN(C2CCCC2)CC1 (centres undefined)	.	-	33.6	-	-	-	-	-
CN(Cc1cc2ccccc2[nH]c1=O)S(=O)(=O)c1ccccc1	-	-	-	-	-	-	.	.
O=Cc1ccccc1OCCOc1ccccc1C=O	-	-	23.9	-	-	-	-	24.8
COCC(C)(C)COS(N)(=O)=O	-	-	-	-	-	-	.	.
Nc1ccc(S(=O)(=O)Nc2nc(-c3ccccc3)cc(-c3ccccc3O)n2)cc1	-	.	.	.	.	.	.	.
CC(C)(C)c1ccc(CSc2nnc(-c3ccccn3)n2Cc2ccco2)cc1	-	-	-	-	-	-	.	.
C(#Cc1ccccc1)C[N+]1(CC#Cc2ccccc2)CCCCC1	-	-	-	-	-	-	.	.
CC(=O)c1ccc(N2CCN(CC(O)COC(c3ccccc3)c3ccccc3)CC2)cc1 (centres undefined)	-	-	27	-	-	-	35	34
Cc1onc(-c2ccccc2)c1C(=O)OCC(=O)Nc1ccccc1Cl	-	.	.	.	.	.	.	.
CCCNC(=O)c1nnsc1S(=O)(=O)c1ccc(Cl)cc1	-	-	35	.	.	.	79	102
O=C(Cn1ncc2ccccc2c1=O)Nc1cccc(C(F)(F)F)c1	-	.	.	.	.	.	.	.
O=C(Nc1ccc(Cl)cc1)Nc1csc([N+](=O)[O-])c1	-	-	23.5	-	-	-	57.2	66.7

Source: PubChem (several laboratories)
